Common to all, as to type: functional, tissue-based
Assay [1] addresses Histamine H1 receptor (Cavia porcellus) (UniProt P31389). Kind of assay: Antagonist activity at histamine H1 receptor in Dunkin-Hartley guinea pig ileum assessed as inhibition of histamine-induced contractions at 3 umol/L. Conditions: at 3 µM. The gist of the method:
(§1)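 Ileum segments (2 cm) were taken from stunned animals and mounted in an organ bath under 1 g initial load. The bath held Tyrode's solution at 37 °C, continuously oxygenated. After 20 min stabilization, noncumulative submaximal histamine stimuli were given. Isometric contractions were recorded without compound and after 3-5 min incubation with compound.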

For assay [2] the target is unchanged. Kind of assay: Antagonist activity at histamine H1 receptor in Dunkin-Hartley guinea pig ileum assessed as inhibition of histamine-induced contractions at 10 umol/L. The conditions noted are these: at 10 µM. A digest of the protocol:
as §1

Assay [3] has the same target. Kind of assay: Antagonist activity at histamine H1 receptor in Dunkin-Hartley guinea pig ileum assessed as inhibition of histamine-induced contractions at 30 umol/L. Conditions: at 30 µM. A digest of the protocol:
as §1

As a reminder, the inhibition is the relative decrease from the control value, in per cent.

Chain of Histamine H1 receptor (Cavia porcellus) (P31389 whole entry): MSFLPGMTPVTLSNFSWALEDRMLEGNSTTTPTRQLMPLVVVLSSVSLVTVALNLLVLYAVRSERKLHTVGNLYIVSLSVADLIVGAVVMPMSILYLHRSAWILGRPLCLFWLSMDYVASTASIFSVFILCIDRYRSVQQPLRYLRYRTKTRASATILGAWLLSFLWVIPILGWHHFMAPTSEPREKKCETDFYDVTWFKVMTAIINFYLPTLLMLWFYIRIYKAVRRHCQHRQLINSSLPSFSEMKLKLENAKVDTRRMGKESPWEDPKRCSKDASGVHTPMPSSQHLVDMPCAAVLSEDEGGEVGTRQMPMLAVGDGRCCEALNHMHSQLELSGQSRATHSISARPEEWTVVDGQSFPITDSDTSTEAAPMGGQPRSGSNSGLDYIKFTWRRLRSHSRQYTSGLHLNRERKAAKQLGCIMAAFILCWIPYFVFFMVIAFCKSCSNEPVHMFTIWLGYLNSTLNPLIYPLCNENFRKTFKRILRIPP

As for `O=C1C=C(CN2CCC(=C3c4ccc(Cl)cc4CCc4cccnc43)CC2)/C(=C/c2ccc(F)cc2)O1`, the figures for the inhibition in assay [1], in assay [2] and in assay [3] were 6.99%, 19% and 30.6%, respectively.

Consider `COc1ccccc1/C=C1\OC(=O)C=C1CN1CCC(=C2c3ccc(Cl)cc3CCc3cccnc32)CC1`, for which the inhibition in assay [1] stood at 29.4%; in assay [2], 59.2%; in assay [3] it was 87.8%.

In the case of `Clc1ccc2c(c1)CCc1cccnc1C2=C1CCNCC1`, the inhibition amounted to 47.4% in assay [1], 77.7% in assay [2] and 80.4% in assay [3].

For the compound `O=C1C=C(CN2CCC(=C3c4ccc(Cl)cc4CCc4cccnc43)CC2)/C(=C/c2ccc(O)cc2)O1`, the results for the inhibition in assay [1], in assay [2] and in assay [3] were 3.54%, 41% and 65.6%, respectively.

On to `COc1cc(/C=C2\OC(=O)C=C2CN2CCC(=C3c4ccc(Cl)cc4CCc4cccnc43)CC2)cc(OC)c1OC`, for which the figures for the inhibition in assay [1], in assay [2] and in assay [3] were 4.23%, 32.9% and 52.8%, respectively.

As to `COc1cc(/C=C2\OC(=O)C=C2CN2CCC(=C3c4ccc(Cl)cc4CCc4cccnc43)CC2)ccc1O`, the figures for the inhibition in assay [1], in assay [2] and in assay [3] were 4.67%, 42.5% and 62.6%, respectively.

On to `O=C1C=C(CN2CCC(=C3c4ccc(Cl)cc4CCc4cccnc43)CC2)/C(=C/c2ccc(Cl)cc2)O1`, for which the inhibition worked out at 37% in assay [1], 51.3% in assay [2] and 66.7% in assay [3].

Regarding `CCOC(=O)N1CCC(=C2c3ccc(Cl)cc3CCc3cccnc32)CC1`, the inhibition in assay [1] was 15.7%; in assay [2] it was 33.4%; in assay [3], 64.7%.

As for `CS(=O)(=O)c1ccc(/C=C2\OC(=O)C=C2CN2CCC(=C3c4ccc(Cl)cc4CCc4cccnc43)CC2)cc1`, the inhibition is 12.4% in assay [1], 50.4% in assay [2] and 71.9% in assay [3].

With `CN(C)c1ccc(/C=C2\OC(=O)C=C2CN2CCC(=C3c4ccc(Cl)cc4CCc4cccnc43)CC2)cc1`, the values for the inhibition in assay [1], in assay [2] and in assay [3] were 61.6%, 77.6% and 82.3%, respectively.

Regarding `O=C1C=C(CN2CCC(=C3c4ccc(Cl)cc4CCc4cccnc43)CC2)C(C(O)c2ccccc2)O1` (configuration not stated), in assay [1], the inhibition was determined as 42.7%.

As to `COc1ccccc1C(O)C1OC(=O)C=C1CN1CCC(=C2c3ccc(Cl)cc3CCc3cccnc32)CC1` (configuration not stated), the inhibition in assay [1] came out at 40.8%; in assay [2], 61.5%; in assay [3] it was 74.1%.

In the case of `O=C1C=C(CN2CCC(=C3c4ccc(Cl)cc4CCc4cccnc43)CC2)CO1`, the inhibition in assay [1] is 33.4%; in assay [2] it was 79%; in assay [3], 94.8%.

(Values after ChEMBL document CHEMBL1156917, “Stereoselective synthesis of desloratadine derivatives as antagonist of histamine” (Bioorg Med Chem, 2010).)
